Test results: ChEMBL document CHEMBL4270634, “Benzothiazole carbamates and amides as antiproliferative species” (Eur J Med Chem, 2018)
Activity calls are given as the source filed them. No cut-off for these calls is given here.

Key:
[1] = tested on: NTERA-2-cl-D1; assay: Induction of apoptosis in adherent human NT2/D1 cells at 1 uM after 24 to 48 hrs by Annexin V-FITC/PI staining based flow cytometry; type: functional
Outline: (§1)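 NT2/D1 cells were exposed to 1 µM compound for 24 h and 48 h. Floating and adherent cells were harvested and analysed separately by bivariate Annexin V-FITC/PI flow cytometry. Cells were scored as early or late apoptotic.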

[2] = tested on: NTERA-2-cl-D1; assay: Induction of apoptosis in floating human NT2/D1 cells at 1 uM after 24 to 48 hrs by Annexin V-FITC/PI staining based flow cytometry; type: functional, cell-based; outline: as §1
[3] = tested on: NTERA-2-cl-D1; assay: Cell cycle arrest in human NT2/D1 cells assessed as accumulation at G0/G1 phase at 1 uM after 24 hrs by propidium iodide staining based flow cytometry (reference value: 52.65%); type: functional
[4] = tested on: NTERA-2-cl-D1; assay: Antimigratory activity in human NT2/D1 cells at IC50 measured after 20 hrs by scratch wound healing based inverted microscopy relative to control; type: functional
Outline: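 Cells grown to near confluency, scratched, then treated with IC₅₀ concentrations or vehicle (DMSO). Wounds imaged at 0 h and 20 h, and cells migrating into the denuded zone were counted. Result expressed as % of untreated cells. Triplicate; error bars SEM.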

[5] = tested on: Mus musculus; assay: Acute toxicity in athymic nude mouse at 100 to 400 mg/kg ip administered as single dose measured after 14 days; type: organism-based; details: in vivo, 336 h
Outline: (§2)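 Single i.p. injection into nontumored female athymic nude mice as an NCI maximum-tolerated-dose acute toxicity assay.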

[6] = tested on: MCF7; assay: Cell cycle arrest in human MCF7 cells assessed as accumulation at sub-G1 phase at 25 uM after 24 hrs by propidium iodide staining based flow cytometry (reference value: 0.65%); type: functional
[7] = tested on: MCF7; assay: Cell cycle arrest in human MCF7 cells assessed as accumulation at G0/G1 phase at 25 uM after 24 hrs by propidium iodide staining based flow cytometry (reference value: 44.23%); type: functional
[8] = tested on: MCF7; assay: Cell cycle arrest in human MCF7 cells assessed as accumulation at S phase at 25 uM after 24 hrs by propidium iodide staining based flow cytometry (reference value: 28.27%); type: functional
[9] = tested on: MCF7; assay: Cell cycle arrest in human MCF7 cells assessed as accumulation at G2/M phase at 25 uM after 24 hrs by propidium iodide staining based flow cytometry (reference value: 27.04%); type: functional
[10] = tested on: MCF7; assay: Cell cycle arrest in human MCF7 cells assessed as accumulation at sub-G1 phase at 25 uM after 48 hrs by propidium iodide staining based flow cytometry (reference value: 0.41%); type: functional
[11] = tested on: MCF7; assay: Cell cycle arrest in human MCF7 cells assessed as accumulation at G0/G1 phase at 25 uM after 48 hrs by propidium iodide staining based flow cytometry (reference value: 48.80%); type: functional
[12] = tested on: MCF7; assay: Cell cycle arrest in human MCF7 cells assessed as accumulation at S phase at 25 uM after 48 hrs by propidium iodide staining based flow cytometry (reference value: 23.07%); type: functional
[13] = tested on: MCF7; assay: Cell cycle arrest in human MCF7 cells assessed as accumulation at G2/M phase at 25 uM after 48 hrs by propidium iodide staining based flow cytometry (reference value: 28.03%); type: functional
[14] = tested on: MCF7; assay: Cell cycle arrest in human MCF7 cells at 25 uM by propidium iodide staining based flow cytometry; type: functional; details: TDE = time-dependent effect
[15] = tested on: MCF7; assay: Effect on cyclin B1 levels in human MCF7 cells at 25 uM after 24 hrs by propidium iodide staining based flow cytometry (reference value: 26.6%); type: functional
Outline: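 MCF-7 cells treated 24 h at 25 µM or 30 µM; intracellular cyclin B1 level measured by flow cytometry.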

[16] = tested on: MCF7; assay: Induction of apoptosis in human MCF7 cells assessed as early apoptotic cells at 25 uM after 24 hrs by Annexin V-FITC/PI staining based flow cytometry (reference value: 1.30%); type: functional
Outline: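 MCF-7 cells were treated for 24 h at a single concentration (25 µM or 30 µM, depending on compound). Apoptosis was assessed by bivariate Annexin V-FITC/PI flow cytometry, distinguishing early apoptotic from late apoptotic/necrotic cells, against untreated control.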

[17] = tested on: MCF7; assay: Induction of apoptosis in human MCF7 cells assessed as late apoptotic cells at 25 uM after 24 hrs by Annexin V-FITC/PI staining based flow cytometry (reference value: 2.78%); type: functional
[18] = tested on: MCF7; assay: Induction of apoptosis in human MCF7 cells assessed as necrotic cells at 25 uM after 24 hrs by Annexin V-FITC/PI staining based flow cytometry (reference value: 2.62%); type: functional
[19] = tested on: MCF7; assay: Induction of apoptosis in human MCF7 cells assessed as early apoptotic cells at 25 uM after 48 hrs by Annexin V-FITC/PI staining based flow cytometry (reference value: 0.98%); type: functional
[20] = tested on: MCF7; assay: Induction of apoptosis in human MCF7 cells assessed as late apoptotic cells at 25 uM after 48 hrs by Annexin V-FITC/PI staining based flow cytometry (reference value: 2.95%); type: functional
[21] = tested on: MCF7; assay: Induction of apoptosis in human MCF7 cells assessed as necrotic cells at 25 uM after 48 hrs by Annexin V-FITC/PI staining based flow cytometry (reference value: 0.82%); type: functional
[22] = tested on: MCF7; assay: Induction of mitochondrial membrane potential loss in human MCF7 cells at IC50 measured after 24 hrs by Rh123 dye-based flow cytometric analysis; type: functional, cell-based
Outline: (§3)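 Mitochondrial membrane potential was assessed by Rh123 incorporation with flow cytometry and compared with untreated cells.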

[23] = tested on: MCF7; assay: Induction of mitochondrial membrane potential loss in human MCF7 cells at IC50 measured after 48 hrs by Rh123 dye-based flow cytometric analysis; type: functional; outline: as §3
[24] = tested on: MCF7; assay: Induction of apoptosis in human MCF7 cells assessed as increase in Bax protein expression level at IC50 measured after 24 to 48 hrs by flow cytometric analysis; type: functional, cell-based
[25] = tested on: MCF7; assay: Effect on Bcl-2 protein expression level in human MCF7 cells at IC50 measured after 24 hrs by flow cytometric analysis; type: functional, cell-based
Outline: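 Bax and Bcl-2 expression in MCF-7 cells quantified by FACS after 24 and 48 h at a single equipotent (IC₅₀) concentration; Bax/Bcl-2 ratio expressed as fold of untreated control.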

[26] = tested on: MCF7; assay: Induction of apoptosis in human MCF7 cells assessed as decrease in Bcl-2 protein expression level at IC50 measured after 48 hrs by flow cytometric analysis; type: functional, cell-based
[27] = tested on: MCF7; assay: Induction of apoptosis in human MCF7 cells assessed as increase in p53 protein expression level at IC50 measured after 24 to 48 hrs by flow cytometric analysis; type: functional, cell-based
[28] = tested on: MCF7; assay: Induction of apoptosis in human MCF7 cells assessed as decrease in p73 protein expression level at IC50 measured after 24 to 48 hrs by flow cytometric analysis; type: functional, cell-based
[29] = tested on: MCF7; assay: Decrease in ROS production in human MCF7 cells at IC50 measured after 24 to 48 hrs by DCFH-DA probe based flow cytometric analysis; type: functional, cell-based
[30] = tested on: Mus musculus; assay: Acute toxicity in athymic nude mouse at 50 to 200 mg/kg ip administered as single dose measured after 14 days; type: organism-based; details: in vivo, 336 h; outline: as §2
[31] = tested on: MCF7; assay: Decrease in ROS production in human MCF7 cells at 25 uM measured after 24 hrs by DCFH-DA probe based flow cytometric analysis; type: functional; set-up: scale not given: the % may be the effect or the level left
Outline: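 MCF-7 cells exposed 24 h at 25 µM. Intracellular ROS measured by flow cytometry with DCFH-DA and compared to untreated control cells.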

**Q.** Which Activity [1] does the source give for `CCCCSc1ccc2nc(NC(=O)OCCC)sc2c1` here?
**A.** <10%

**Q.** What about the Activity [2] of the same compound?
**A.** Active

**Q.** What about the Activity [3] of the same compound?
**A.** 9.46%

**Q.** And the Activity [4]?
**A.** 40%

**Q.** What about the Activity [5] of the same compound?
**A.** Non-Toxic

**Q.** What does the source list for `CCCOC(=O)Nc1nc2ccc(SCCC)cc2s1`?
**A.** Activity [6]: 24.58%; Activity [7]: 15.62%; Activity [8]: 19.3%; Activity [9]: 40.66%; Activity [10]: 50.4%; Activity [11]: 18.82%; Activity [12]: 15.9%; Activity [13]: 15.25%; Activity [14]: Tde; Activity [15]: 50.8%; Activity [16]: 21%; Activity [17]: 4.33%; Activity [18]: 3.53%; Activity [19]: 61.06%; Activity [20]: 7.53%; Activity [21]: 2.61%; Activity [22]: Active; Activity [23]: >80%; Activity [24]: Active; Activity [25]: inactive; Activity [26]: Active; Activity [27]: Active; Activity [28]: inactive; Activity [29]: Active; Activity [1]: <10%; Activity [2]: Active; Activity [3]: 22.69%; Activity [4]: 60%; Activity [30]: Non-Toxic

**Q.** For `CCCOC(=O)Nc1nc2ccc(OCC)cc2s1`, which Activity [31] is on record?
**A.** 15%
